ChEMBL document CHEMBL1145920 (J Med Chem, 2003)
≈ marks a conversion by molar mass, not a printed value.

Assays:
[1] = target: T1, Vascular endothelial growth factor receptor 2 (Homo sapiens, UniProt P35968); assay: In vitro inhibitory concentration against human vascular endothelial growth factor receptor 2
Summary of the method: (§1)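 Baculovirus-expressed human kinase cytoplasmic domains; ELISA-type assay with time-resolved fluorescence readout (Eu-N1 antiphosphotyrosine antibody). […] For VEGF-R2, PLC-γ/GST fusion substrate and 15 min at 37 °C.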

[2] = target: T2, Vascular endothelial growth factor receptor (Homo sapiens) (UniProt P17948+P35916+P35968); settings: HUVEC, 40 nM
[3] = target: High affinity nerve growth factor receptor (Homo sapiens, UniProt P04629); assay: Inhibition of TrkA receptor
Summary of the method: (§2)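 Recombinant human cytoplasmic kinase domains (TrkA, Flt-3) expressed in baculovirus-infected insect cells. […] Eu-N1 antiphosphotyrosine detection by time-resolved fluorescence.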

[4] = target: Mitogen-activated protein kinase 14 (Homo sapiens, UniProt Q16539); assay: Inhibition of Mitogen-activated protein kinase p38 alpha
Summary of the method: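 Enzyme was activated recombinant human GST-p38α.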

[5] = target: Vascular endothelial growth factor receptor 1 (Homo sapiens, UniProt P17948); assay: Inhibition of Vascular endothelial growth factor receptor 1; summary of the method: as §1
[6] = target: Fibroblast growth factor receptor 1 (Homo sapiens, UniProt P11362); assay: Inhibition of Fibroblast growth factor receptor 1
[7] = target: Mitogen-activated protein kinase 8 (Homo sapiens, UniProt P45983); assay: Inhibition of c-Jun N-terminal kinase 1-beta 1
[8] = target: T2, Vascular endothelial growth factor receptor (Homo sapiens); settings: Capillary, HUVEC, 400 nM
[9] = target: Vascular endothelial growth factor receptor 3 (Homo sapiens, UniProt P35916); assay: Inhibition of Vascular endothelial growth factor receptor 3
Summary of the method: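 Recombinant human VEGF-R3 cytoplasmic domain was expressed in baculovirus-infected insect cells and assayed by ELISA as for VEGF-R2, with PLC-γ/GST fusion substrate. […] Read-out was Eu-antiphosphotyrosine time-resolved fluorescence.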

[10] = target: Serine/threonine-protein kinase Chk2 (Homo sapiens, UniProt O96017); assay: Inhibition of Serine/threonine-protein kinase Chk2 (CDS1 receptor)
[11] = Solubility was determined; assay type: physicochemical
[12] = target: Cyclin-dependent kinase 1/cyclin B (Homo sapiens, UniProt P06493); assay: Inhibition of Cyclin-dependent kinase 1-cyclin B; assay type: protein-complex assay
Summary of the method: (§3)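 Enzymes were baculovirus-expressed recombinant human cytoplasmic domains: CDK1/cyclinB and CHK1.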

[13] = target: Protein kinase C, PKC; classical (Rattus norvegicus, UniProt P05696+P68403+P63319); assay: Inhibition of rat brain Protein kinase C
Summary of the method: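 Enzyme was purified rat brain PKC, a mixture of the Ca2+-dependent α, β and γ isozymes.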

[14] = target: T1, Vascular endothelial growth factor receptor 2; settings: HUVEC, 100 nM
[15] = Plasma level in rats at 30 mg/kg; assay type: ADME, organism-based; design: dose 30 mg/kg; settings: rat
Summary of the method: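 Fasted adult male Sprague–Dawley rats (n = 3) given a single oral gavage dose at 2 mL/kg in 3:1 gelucire/PG vehicle. Plasma prepared by acetonitrile protein precipitation and analyzed by HPLC–tandem MS.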

[16] = target: Mast/stem cell growth factor receptor Kit (Homo sapiens, UniProt P10721); assay: Inhibition of Proto-oncogene tyrosine-protein kinase Kit
Angiopoietin-1 receptor = Angiopoietin-1 receptor (Homo sapiens, UniProt Q02763); assay: Inhibition of Tyrosine protein kinase receptor TIE-2; summary of the method: as §1
Mus musculus [17] = assay: Inhibition of murine SVR angiosarcoma in mice administered b.i.d. for 10 days; assay type: functional; settings: oral, 240 h, read-out: MED
Summary of the method: (§4)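 Female athymic nu/nu mice, 6–8 weeks old; 1×10^6 SVR murine angiosarcoma cells implanted sc in right flank with Matrigel (1:1 v/v). At tumor volumes of 80–180 mm³, randomized (usually 8–10/group) and dosed orally b.i.d. (T = 0, 8 h), 0.35–23.8 mg/kg at 100 μL/dose; vehicles PG:Tween 80 (1:1) or 1% HOAc. Caliper tumor volumes every 3–4 days; Mann–Whitney test.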

[18] = target: T3, Receptor-type tyrosine-protein kinase FLT3 (Homo sapiens, UniProt P36888); assay: Inhibition of Tyrosine-protein kinase receptor FLT3 (fms-related tyrosine kinase 3) receptor; summary of the method: as §2
T3 sequence (P36888 whole entry): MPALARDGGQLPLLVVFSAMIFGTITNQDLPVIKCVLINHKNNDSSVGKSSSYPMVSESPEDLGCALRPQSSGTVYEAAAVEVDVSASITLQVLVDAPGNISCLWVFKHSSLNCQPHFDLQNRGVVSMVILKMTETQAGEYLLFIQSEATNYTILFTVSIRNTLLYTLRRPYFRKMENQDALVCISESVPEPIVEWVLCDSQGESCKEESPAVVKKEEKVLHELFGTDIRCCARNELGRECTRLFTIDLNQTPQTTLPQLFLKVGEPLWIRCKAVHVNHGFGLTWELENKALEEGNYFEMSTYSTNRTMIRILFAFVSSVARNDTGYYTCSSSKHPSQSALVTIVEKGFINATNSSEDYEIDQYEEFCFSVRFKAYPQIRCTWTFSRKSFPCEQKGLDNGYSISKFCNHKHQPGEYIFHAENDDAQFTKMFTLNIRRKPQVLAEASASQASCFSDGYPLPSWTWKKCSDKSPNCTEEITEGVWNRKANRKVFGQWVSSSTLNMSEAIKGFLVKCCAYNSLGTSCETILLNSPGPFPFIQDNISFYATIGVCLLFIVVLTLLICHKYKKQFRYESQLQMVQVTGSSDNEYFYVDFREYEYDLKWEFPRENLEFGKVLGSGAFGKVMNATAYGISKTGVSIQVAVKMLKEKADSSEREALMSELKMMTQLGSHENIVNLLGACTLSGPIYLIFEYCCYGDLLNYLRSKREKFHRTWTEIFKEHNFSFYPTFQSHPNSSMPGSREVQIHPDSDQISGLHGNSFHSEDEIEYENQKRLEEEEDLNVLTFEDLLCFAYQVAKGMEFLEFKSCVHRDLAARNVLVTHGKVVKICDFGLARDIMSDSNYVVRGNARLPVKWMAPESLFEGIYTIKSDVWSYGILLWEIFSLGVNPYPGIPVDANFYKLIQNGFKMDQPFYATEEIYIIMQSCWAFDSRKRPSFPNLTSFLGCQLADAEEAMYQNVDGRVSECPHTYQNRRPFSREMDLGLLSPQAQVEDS

[19] = target: T2, Vascular endothelial growth factor receptor (Homo sapiens); settings: HUVEC, 100 nM
Mus musculus [20] = assay: In vivo antitumor activity against SVR tumor growth in nude mice by oral administration of 10 mg/kg b.i.d. for 10 days; assay type: functional; settings: 240 h; summary of the method: as §4
[21] = target: T1, Vascular endothelial growth factor receptor 2; assay: Inhibition of human Vascular endothelial growth factor receptor 2
Summary of the method: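 Baculovirus-expressed recombinant human VEGF-R2 cytoplasmic domain was assayed by ELISA with a GST–phospholipase C-γ fusion substrate. […] Eu-N1 antiphosphotyrosine was added for 1 h at 37 °C and read by time-resolved fluorescence. IC50 came from nonlinear sigmoidal fits, averaging at least 3 determinations.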

[22] = target: T4, Serine/threonine-protein kinase Chk1 (Homo sapiens, UniProt O14757); assay: Inhibition of Serine/threonine-protein kinase Chk1; summary of the method: as §3
T4 sequence (O14757 whole entry): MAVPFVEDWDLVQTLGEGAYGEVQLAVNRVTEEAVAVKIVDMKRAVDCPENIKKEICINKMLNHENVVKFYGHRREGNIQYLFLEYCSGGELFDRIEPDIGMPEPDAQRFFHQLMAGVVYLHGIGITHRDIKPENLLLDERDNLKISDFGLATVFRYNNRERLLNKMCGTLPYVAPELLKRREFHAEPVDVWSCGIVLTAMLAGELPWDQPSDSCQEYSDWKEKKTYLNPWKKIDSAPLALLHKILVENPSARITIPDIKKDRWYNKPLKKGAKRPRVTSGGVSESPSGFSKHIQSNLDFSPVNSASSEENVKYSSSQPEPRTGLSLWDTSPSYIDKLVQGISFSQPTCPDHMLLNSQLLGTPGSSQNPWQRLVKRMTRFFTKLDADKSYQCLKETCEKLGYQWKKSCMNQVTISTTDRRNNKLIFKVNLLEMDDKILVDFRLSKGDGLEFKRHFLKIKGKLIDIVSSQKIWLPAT

[23] = target: T1, Vascular endothelial growth factor receptor 2; settings: HUVEC, 10 nM
Mus musculus [24] = assay: Antitumor activity against SVR tumor growth in mice by administration of 20 mg/kg b.i.d.; assay type: functional; settings: oral; summary of the method: as §4
[25] = target: T1, Vascular endothelial growth factor receptor 2; assay: Inhibition of Vascular endothelial growth factor receptor 2 autophosphorylation by VEGF in human umbilical vein endothelial cells (HUVECs) at 200 nM; assay type: cell-based; settings: HUVEC
Summary of the method: (§5)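 Subconfluent HUVECs serum-starved 1 h at 37 °C in EBM-2 with 0.05% BSA, with drug or DMSO present, then stimulated with 10 ng/mL human VEGF for 5 min. Lysates protein-normalized, anti-VEGF-R2 immunoprecipitated, run on SDS-PAGE, antiphosphotyrosine immunoblot, ECL.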

[26] = target: T1, Vascular endothelial growth factor receptor 2; assay: Inhibition of Vascular endothelial growth factor receptor 2 autophosphorylation by VEGF in human umbilical vein endothelial cells (HUVECs) at 50 nM; assay type: cell-based; settings: HUVEC; summary of the method: as §5
[27] = target: T1, Vascular endothelial growth factor receptor 2; assay: Inhibition of Vascular endothelial growth factor receptor 2 autophosphorylation by VEGF in human umbilical vein endothelial cells (HUVECs) at 10 nM; assay type: cell-based; settings: HUVEC; summary of the method: as §5
Mus musculus [28] = assay: Antitumor activity against SVR tumor growth in mice by administration of 23.8 mg/kg b.i.d.; assay type: functional; settings: oral; summary of the method: as §4
[29] = target: T1, Vascular endothelial growth factor receptor 2; assay: Inhibition of Vascular endothelial growth factor receptor 2 autophosphorylation by VEGF in human umbilical vein endothelial cells (HUVECs) at 100 nM; assay type: cell-based; settings: HUVEC; summary of the method: as §5

T2 sequence (P17948 whole entry, looked up): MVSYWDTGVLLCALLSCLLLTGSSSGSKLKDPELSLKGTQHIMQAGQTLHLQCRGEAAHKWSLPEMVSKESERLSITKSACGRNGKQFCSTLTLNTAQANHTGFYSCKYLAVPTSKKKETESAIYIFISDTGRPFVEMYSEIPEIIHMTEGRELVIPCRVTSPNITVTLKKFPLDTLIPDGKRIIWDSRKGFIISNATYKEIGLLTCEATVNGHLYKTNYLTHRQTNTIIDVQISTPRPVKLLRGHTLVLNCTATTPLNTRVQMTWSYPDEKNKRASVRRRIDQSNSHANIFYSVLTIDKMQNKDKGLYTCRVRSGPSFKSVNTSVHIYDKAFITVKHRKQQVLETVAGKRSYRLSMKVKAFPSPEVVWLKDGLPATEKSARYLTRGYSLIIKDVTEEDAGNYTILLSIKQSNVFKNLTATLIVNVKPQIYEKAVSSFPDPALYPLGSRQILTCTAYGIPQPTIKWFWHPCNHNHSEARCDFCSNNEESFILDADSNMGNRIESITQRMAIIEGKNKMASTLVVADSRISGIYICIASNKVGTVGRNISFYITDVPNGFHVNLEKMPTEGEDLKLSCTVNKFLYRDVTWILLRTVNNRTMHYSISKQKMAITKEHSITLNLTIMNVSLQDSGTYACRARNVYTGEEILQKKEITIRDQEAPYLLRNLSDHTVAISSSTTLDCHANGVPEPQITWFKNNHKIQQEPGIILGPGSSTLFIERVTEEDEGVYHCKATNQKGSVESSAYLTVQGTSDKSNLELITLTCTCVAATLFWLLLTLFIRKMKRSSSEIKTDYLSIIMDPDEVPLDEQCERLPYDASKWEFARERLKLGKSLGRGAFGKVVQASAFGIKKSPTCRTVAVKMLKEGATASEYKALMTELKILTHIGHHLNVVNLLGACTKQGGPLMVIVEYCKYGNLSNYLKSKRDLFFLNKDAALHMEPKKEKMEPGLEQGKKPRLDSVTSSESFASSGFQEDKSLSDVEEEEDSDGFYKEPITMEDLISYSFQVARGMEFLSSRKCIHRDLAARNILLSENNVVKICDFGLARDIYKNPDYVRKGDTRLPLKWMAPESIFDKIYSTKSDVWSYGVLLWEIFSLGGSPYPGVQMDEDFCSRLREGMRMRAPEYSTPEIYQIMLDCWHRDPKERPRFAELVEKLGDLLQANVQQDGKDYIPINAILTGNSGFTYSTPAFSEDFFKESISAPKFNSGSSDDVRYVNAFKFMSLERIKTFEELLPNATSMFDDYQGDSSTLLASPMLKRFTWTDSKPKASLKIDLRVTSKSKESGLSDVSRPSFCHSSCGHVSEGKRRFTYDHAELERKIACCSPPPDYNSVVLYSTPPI
T2 sequence (P35916 whole entry, looked up): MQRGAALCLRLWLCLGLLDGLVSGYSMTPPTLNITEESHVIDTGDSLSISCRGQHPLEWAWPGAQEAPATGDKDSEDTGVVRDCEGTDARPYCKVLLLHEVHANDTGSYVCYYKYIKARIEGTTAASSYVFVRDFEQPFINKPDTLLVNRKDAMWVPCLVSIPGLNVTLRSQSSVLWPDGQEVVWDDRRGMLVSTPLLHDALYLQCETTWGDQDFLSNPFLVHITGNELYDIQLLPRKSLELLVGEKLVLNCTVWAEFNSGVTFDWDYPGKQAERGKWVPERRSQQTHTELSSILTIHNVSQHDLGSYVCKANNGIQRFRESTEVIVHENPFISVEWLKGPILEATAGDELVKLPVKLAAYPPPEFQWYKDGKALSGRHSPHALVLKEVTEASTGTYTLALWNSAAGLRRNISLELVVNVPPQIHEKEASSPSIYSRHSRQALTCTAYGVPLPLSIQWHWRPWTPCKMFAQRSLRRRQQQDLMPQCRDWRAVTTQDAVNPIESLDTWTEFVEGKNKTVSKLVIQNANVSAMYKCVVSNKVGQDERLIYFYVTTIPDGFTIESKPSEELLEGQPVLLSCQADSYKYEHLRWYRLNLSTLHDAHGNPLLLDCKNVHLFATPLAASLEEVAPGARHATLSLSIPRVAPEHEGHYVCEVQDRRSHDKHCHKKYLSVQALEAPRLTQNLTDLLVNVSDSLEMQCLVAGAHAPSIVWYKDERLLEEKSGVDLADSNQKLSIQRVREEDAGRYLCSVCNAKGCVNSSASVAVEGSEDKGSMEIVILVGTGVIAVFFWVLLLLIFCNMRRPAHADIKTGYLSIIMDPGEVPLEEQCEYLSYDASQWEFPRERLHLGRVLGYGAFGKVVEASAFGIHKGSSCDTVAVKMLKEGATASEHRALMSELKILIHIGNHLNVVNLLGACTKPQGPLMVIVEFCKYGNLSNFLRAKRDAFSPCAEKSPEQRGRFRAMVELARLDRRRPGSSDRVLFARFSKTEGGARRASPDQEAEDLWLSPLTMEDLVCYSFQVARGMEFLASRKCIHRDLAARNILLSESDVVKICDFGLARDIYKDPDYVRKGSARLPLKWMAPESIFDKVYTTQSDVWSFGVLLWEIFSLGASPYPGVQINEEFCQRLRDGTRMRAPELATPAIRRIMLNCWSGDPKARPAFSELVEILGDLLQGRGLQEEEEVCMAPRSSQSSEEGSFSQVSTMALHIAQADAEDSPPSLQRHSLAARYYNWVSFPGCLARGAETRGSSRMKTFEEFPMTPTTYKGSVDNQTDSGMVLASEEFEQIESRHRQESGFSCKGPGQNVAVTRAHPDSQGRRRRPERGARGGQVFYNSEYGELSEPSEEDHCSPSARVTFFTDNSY
T2 sequence (P35968 whole entry, looked up): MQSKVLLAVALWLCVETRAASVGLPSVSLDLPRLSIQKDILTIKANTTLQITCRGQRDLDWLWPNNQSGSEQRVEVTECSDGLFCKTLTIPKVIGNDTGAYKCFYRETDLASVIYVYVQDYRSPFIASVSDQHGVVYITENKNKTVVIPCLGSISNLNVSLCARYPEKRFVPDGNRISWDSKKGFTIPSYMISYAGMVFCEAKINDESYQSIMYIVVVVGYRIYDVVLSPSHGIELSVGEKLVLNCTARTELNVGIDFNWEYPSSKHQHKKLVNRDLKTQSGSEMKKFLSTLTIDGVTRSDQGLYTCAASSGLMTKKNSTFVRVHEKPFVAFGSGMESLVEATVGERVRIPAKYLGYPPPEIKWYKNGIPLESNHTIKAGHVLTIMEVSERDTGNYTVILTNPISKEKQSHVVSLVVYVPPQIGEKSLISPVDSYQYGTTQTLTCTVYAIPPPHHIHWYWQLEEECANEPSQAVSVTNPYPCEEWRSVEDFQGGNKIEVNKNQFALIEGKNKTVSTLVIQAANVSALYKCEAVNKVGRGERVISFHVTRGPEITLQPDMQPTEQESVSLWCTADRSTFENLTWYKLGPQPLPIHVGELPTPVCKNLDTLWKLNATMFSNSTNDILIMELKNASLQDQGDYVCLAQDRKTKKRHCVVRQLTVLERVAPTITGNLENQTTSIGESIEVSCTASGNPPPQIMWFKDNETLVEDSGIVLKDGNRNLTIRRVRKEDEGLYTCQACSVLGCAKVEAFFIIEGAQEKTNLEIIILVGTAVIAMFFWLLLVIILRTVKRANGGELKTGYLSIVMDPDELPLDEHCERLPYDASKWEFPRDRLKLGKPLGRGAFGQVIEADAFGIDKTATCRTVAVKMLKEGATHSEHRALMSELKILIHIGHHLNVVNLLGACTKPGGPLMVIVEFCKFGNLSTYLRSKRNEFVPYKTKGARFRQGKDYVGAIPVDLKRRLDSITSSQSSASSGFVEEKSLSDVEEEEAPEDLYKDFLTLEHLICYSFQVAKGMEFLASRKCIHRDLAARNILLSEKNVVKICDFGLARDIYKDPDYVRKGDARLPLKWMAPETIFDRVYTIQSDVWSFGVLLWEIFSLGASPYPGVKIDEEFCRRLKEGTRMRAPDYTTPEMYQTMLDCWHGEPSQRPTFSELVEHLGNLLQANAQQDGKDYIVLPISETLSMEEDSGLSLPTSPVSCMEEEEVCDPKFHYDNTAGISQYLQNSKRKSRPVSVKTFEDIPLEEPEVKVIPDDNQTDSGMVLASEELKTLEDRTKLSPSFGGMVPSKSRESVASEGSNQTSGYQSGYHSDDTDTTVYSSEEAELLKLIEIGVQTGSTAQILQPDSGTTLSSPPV
T1 sequence (P35968 whole entry, the tested form may be a part): as the sequence (P35968 whole entry, looked up) above
Vascular endothelial growth factor receptor 3, sequence (P35916 whole entry, the tested form may be a part): as the sequence (P35916 whole entry, looked up) above
Vascular endothelial growth factor receptor 1, sequence (P17948 whole entry): as the sequence (P17948 whole entry, looked up) above
High affinity nerve growth factor receptor, sequence (P04629 whole entry, the tested form may be a part): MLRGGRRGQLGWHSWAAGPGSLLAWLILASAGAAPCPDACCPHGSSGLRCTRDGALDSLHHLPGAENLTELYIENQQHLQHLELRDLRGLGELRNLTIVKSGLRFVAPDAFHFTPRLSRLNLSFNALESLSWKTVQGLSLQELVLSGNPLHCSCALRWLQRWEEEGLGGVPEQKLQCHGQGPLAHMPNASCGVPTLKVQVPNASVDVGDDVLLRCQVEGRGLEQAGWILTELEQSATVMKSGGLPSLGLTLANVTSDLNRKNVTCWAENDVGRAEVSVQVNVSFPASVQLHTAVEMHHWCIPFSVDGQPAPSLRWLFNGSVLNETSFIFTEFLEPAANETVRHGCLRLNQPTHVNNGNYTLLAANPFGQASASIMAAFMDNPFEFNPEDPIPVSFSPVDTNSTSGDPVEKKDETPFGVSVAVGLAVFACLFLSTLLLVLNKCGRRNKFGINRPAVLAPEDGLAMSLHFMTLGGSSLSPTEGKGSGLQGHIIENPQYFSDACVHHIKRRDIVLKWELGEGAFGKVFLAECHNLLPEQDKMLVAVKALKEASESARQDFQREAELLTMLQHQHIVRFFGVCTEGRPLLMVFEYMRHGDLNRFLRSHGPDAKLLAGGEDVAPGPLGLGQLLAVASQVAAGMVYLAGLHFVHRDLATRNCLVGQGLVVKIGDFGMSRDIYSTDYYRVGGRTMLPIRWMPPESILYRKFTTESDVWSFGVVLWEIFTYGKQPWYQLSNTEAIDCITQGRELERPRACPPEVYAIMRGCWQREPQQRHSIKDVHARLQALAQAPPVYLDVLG

For `CC(C)CCOCc1ccc2c(c1)c1c3c(c4c(c1n2CCCO)Cc1ccccc1-4)C(=O)NC3`, the IC50 [1] was 276 nM.

In the case of `CC(C)OCc1ccc2c(c1)c1c3c(c4c(c1n2CCCO)Cc1ccccc1-4)C(=O)NC3` [CEP-5214], the inhibition [2] is reported as 21%, the IC50 [3] is reported as > 3000 nM and the IC50 [4] is reported as > 10000 nM. It also gave an IC50 [5] of 16 nM, an IC50 [6] of 162 nM and an IC50 [7] of 448 nM. The inhibition [8] was 89%, the IC50 [9] was 4 nM and the IC50 [10] was > 3000 nM. The solubility [11] was 10 µg/mL (≈ 22.7 µM), the IC50 [12] was > 10000 nM and the IC50 [13] was > 10000 nM. It also gave an inhibition [14] of 100%, a Cmax [15] of 100 ng/mL and an IC50 [16] of 57 nM. For the same compound, the IC50 (Angiopoietin-1 receptor) was > 10000 nM, the minimal effective dose (Mus musculus [17]) was 3 mg/kg and the IC50 [18] was 1.6 nM. It also gave an inhibition [19] of 75%, an inhibition in vivo at 10 mg/kg (Mus musculus [20]) of 57% and an IC50 [21] of 8 nM. The IC50 [22] was > 3000 nM, the inhibition [23] was 75% and the inhibition in vivo at 20 mg/kg (Mus musculus [24]) was 70%.

`O=Cc1ccc2c(c1)c1c3c(c4c(c1n2CCCO)Cc1ccccc1-4)C(=O)NC3` showed an IC50 [1] of 105 nM.

Work on `O=C1NCc2c3c(c4[nH]c5ccccc5c4c21)Cc1ccccc1-3` yielded an IC50 [1] of 414 nM.

Compound `CCCCOCc1ccc2c(c1)c1c3c(c4c(c1n2CCCO)Cc1ccccc1-4)C(=O)NC3` has an inhibition [25] of 100%.

In the case of `CC(C)OCc1ccc2[nH]c3c4c(c5c(c3c2c1)CNC5=O)-c1ccccc1C4`, the IC50 [1] is reported as 55 nM.

Compound `CCSCc1ccc2c(c1)c1c3c(c4c(c1n2CCCO)Cc1ccccc1-4)C(=O)NC3` has an inhibition [25] of 100%.

In the case of `CCCOCc1ccc2c(c1)c1c3c(c4c(c1n2CCCO)Cc1ccccc1-4)C(=O)NC3`, the inhibition [25] is reported as 100%.

Compound `CC[C@H](C)OCc1ccc2c(c1)c1c3c(c4c(c1n2CCCO)Cc1ccccc1-4)C(=O)NC3` has an inhibition [26] of 100%.

In the case of `CC(C)(C)OCc1ccc2c(c1)c1c3c(c4c(c1n2CCCO)Cc1ccccc1-4)C(=O)NC3`, the inhibition [27] is reported as 100% and the inhibition [26] is reported as 100%.

`O=C1NCc2c1c1c(c3c2c2cc(Br)ccc2n3CCCO)Cc2ccccc2-1` showed an IC50 [1] of 104 nM.

For `CC(C)[S+]([O-])Cc1ccc2c(c1)c1c3c(c4c(c1n2CCCO)Cc1ccccc1-4)C(=O)NC3` (configuration not stated), the IC50 [1] was 309 nM.

Compound `CCC(CC)OCc1ccc2c(c1)c1c3c(c4c(c1n2CCCO)Cc1ccccc1-4)C(=O)NC3` has an IC50 [1] of 35 nM.

Compound `CC(C)OCc1ccc2c(c1)c1c3c(c4c(c1n2CCCOC(=O)CN(C)C)Cc1ccccc1-4)C(=O)NC3` [CEP-7055] has an inhibition in vivo at 23.8 mg/kg (Mus musculus [28]) of 70%.

Compound `CCOCc1ccc2c(c1)c1c3c(c4c(c1n2CCCO)Cc1ccccc1-4)C(=O)NC3` has an inhibition [27] of 75% and an inhibition [29] of 100%.

`COC(C)c1ccc2c(c1)c1c3c(c4c(c1n2CCCO)Cc1ccccc1-4)C(=O)NC3` (configuration not stated) gave an inhibition [27] of 25% and an inhibition [29] of 100%.

Work on `CC[C@@H](C)OCc1ccc2c(c1)c1c3c(c4c(c1n2CCCO)Cc1ccccc1-4)C(=O)NC3` yielded an inhibition [26] of 100%.

With `CC(C)SCc1ccc2c(c1)c1c3c(c4c(c1n2CCCO)Cc1ccccc1-4)C(=O)NC3` the inhibition [25] was 100%.

`Cc1ccc2c(c1)c1c3c(c4c(c1n2CCCO)Cc1ccccc1-4)C(=O)NC3` showed an IC50 [1] of 163 nM.

Compound `CC(=O)c1ccc2c(c1)c1c3c(c4c(c1n2CCCO)Cc1ccccc1-4)C(=O)NC3` has an IC50 [1] of 187 nM.

`O=C1NCc2c1c1c(c3[nH]c4ccccc4c23)Cc2ccccc2-1` showed an IC50 [1] of 110 nM.
